Laboratory results reported in ChEMBL document CHEMBL3734702, “Design of Specific Serine Protease Inhibitors Based on a Versatile Peptide Scaffold: Conversion of a Urokinase Inhibitor to a Plasma Kallikrein Inhibitor” (J Med Chem, 2015).
Where a SMILES comes first, the peptide text is derived from it. Bridges are numbered along the chain shown (N, C = ends). [ ]: non-standard residue; d: D form. Ala(1-amidino-4-piperidyl) = N=C(N)N1CCC(C[C@H](N)C(=O)O)CC1

What was measured:
Prothrombin [1] = target: Prothrombin (Homo sapiens, UniProt P00734); assay: Inhibition of human thrombin after 15 mins using H-D-Ile-Pro-Arg-p-nitroanilide as substrate
How it was run: (§1)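 Chromogenic substrate was added at about its KM; for KLK1 this was S-2251. Initial velocities were monitored at 405 nm.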

[2] = target: Tissue-type plasminogen activator (Homo sapiens, UniProt P00750); assay: Inhibition of human tPAn after 15 mins using H-D-Ile-Pro-Arg-p-nitroanilide as substrate; how it was run: as §1
Sequence of Tissue-type plasminogen activator (Homo sapiens, UniProt P00750) (P00750 whole entry): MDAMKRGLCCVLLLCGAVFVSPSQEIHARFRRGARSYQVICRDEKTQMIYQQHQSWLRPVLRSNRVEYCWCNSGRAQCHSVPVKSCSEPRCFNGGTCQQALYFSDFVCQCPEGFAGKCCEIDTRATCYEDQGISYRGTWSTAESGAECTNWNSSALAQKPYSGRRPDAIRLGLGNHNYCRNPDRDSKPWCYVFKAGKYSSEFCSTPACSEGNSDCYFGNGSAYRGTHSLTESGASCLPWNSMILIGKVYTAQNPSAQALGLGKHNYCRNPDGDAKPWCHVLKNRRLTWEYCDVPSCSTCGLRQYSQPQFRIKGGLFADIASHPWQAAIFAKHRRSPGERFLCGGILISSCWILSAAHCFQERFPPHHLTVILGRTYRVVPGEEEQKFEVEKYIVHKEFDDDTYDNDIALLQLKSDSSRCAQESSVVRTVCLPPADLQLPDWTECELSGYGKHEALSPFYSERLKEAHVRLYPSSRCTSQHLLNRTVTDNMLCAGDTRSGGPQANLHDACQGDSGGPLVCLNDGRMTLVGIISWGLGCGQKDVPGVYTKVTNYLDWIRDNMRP

Prothrombin [3] = target: Prothrombin (Mus musculus, UniProt P19221); assay: Inhibition of mouse thrombin after 15 mins using H-D-Ile-Pro-Arg-p-nitroanilide as substrate; how it was run: as §1
[4] = target: T1, Suppressor of tumorigenicity 14 protein (Homo sapiens, UniProt Q9Y5Y6); assay: Inhibition of human matriptase after 15 mins using H-D-Ile-Pro-Arg-p-nitroanilide as substrate
T1 sequence (Q9Y5Y6 whole entry): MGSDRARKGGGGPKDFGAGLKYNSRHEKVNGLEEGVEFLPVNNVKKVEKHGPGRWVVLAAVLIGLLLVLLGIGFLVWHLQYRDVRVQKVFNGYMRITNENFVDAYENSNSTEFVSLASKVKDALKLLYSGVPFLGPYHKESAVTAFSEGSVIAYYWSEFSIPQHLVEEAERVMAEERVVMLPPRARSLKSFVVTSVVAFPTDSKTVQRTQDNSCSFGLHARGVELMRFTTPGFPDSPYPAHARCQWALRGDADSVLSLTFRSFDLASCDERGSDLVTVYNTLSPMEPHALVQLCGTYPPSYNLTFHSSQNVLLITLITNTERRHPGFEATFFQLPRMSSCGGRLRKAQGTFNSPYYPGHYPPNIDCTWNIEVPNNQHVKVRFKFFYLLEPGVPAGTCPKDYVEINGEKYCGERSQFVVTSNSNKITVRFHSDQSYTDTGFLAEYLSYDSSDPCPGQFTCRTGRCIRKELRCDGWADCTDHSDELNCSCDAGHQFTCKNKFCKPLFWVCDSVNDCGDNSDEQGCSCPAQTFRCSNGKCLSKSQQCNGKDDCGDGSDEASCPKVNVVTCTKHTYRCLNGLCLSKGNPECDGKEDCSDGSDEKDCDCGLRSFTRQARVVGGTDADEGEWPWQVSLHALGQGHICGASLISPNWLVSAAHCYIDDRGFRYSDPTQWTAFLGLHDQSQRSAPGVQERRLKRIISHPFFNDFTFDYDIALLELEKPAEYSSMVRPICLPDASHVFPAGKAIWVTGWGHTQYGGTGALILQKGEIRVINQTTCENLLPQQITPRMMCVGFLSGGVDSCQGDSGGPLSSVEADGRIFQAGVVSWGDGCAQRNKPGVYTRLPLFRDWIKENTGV

[5] = target: Vitamin K-dependent protein C (Homo sapiens, UniProt P04070); assay: Inhibition of human activated protein C after 15 mins using H-D-Ile-Pro-Arg-p-nitroanilide as substrate; how it was run: as §1
Sequence of Vitamin K-dependent protein C (P04070 43-197 limits assumed): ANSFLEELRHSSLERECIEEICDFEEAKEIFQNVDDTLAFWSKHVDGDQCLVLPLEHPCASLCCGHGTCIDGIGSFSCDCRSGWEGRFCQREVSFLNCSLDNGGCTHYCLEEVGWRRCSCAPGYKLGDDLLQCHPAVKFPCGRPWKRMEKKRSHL
Sequence of Vitamin K-dependent protein C (P04070 212-461 limits assumed): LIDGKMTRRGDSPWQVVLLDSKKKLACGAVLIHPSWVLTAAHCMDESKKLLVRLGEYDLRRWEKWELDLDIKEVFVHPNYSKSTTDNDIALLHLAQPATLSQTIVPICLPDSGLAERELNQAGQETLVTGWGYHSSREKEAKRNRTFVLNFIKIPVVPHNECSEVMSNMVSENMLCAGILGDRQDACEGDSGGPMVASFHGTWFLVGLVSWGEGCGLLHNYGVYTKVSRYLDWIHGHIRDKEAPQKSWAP

[6] = target: Tissue-type plasminogen activator (Mus musculus, UniProt P11214); assay: Inhibition of mouse tPA after 15 mins using Z-D-Arg-Gly-Arg-p-nitroanilide as substrate; how it was run: as §1
Sequence of Tissue-type plasminogen activator (Mus musculus, UniProt P11214) (P11214 whole entry): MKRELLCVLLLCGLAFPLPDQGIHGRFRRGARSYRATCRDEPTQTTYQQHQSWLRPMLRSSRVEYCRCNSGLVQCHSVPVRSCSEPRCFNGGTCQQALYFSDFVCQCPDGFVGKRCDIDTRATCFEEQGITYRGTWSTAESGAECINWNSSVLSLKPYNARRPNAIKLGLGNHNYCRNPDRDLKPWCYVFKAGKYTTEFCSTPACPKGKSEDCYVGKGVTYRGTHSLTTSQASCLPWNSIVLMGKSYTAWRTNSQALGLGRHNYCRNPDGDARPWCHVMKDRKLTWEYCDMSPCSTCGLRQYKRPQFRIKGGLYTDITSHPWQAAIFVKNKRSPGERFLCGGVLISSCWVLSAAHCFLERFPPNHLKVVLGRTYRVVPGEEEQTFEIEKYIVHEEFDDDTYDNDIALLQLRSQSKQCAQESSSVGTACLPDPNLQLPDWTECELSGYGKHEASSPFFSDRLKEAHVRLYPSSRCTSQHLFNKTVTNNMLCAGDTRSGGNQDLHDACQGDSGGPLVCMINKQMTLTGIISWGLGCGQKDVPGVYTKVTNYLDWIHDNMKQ

[7] = target: Urokinase-type plasminogen activator (Mus musculus) (UniProt P06869); assay: Binding affinity to mouse uPA
Sequence of Urokinase-type plasminogen activator (Mus musculus) (P06869 21-178 limits assumed): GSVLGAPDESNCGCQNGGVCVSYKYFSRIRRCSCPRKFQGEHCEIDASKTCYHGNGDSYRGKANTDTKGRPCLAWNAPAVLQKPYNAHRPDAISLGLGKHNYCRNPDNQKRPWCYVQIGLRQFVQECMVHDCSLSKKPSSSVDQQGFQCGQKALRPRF
Sequence of Urokinase-type plasminogen activator (Mus musculus) (P06869 180-433 limits assumed): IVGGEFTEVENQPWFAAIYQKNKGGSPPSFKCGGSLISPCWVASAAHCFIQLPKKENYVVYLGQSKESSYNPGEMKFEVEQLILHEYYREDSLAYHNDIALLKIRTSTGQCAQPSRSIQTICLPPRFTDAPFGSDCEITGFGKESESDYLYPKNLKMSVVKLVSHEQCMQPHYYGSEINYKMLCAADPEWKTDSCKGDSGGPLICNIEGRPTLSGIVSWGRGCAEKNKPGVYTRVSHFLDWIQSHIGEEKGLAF

[8] = target: T2, Urokinase-type plasminogen activator (Homo sapiens, UniProt P00749); assay: Binding affinity to human uPA
Plasma kallikrein [9] = target: Plasma kallikrein (Mus musculus, UniProt P26262); assay: Inhibition of mouse plasma kallikrein for 15 mins using H-D-Pro-Phe-Arg-p-nitroanilide as substrate; assay type: cell-free; how it was run: as §1
[10] = target: T2, Urokinase-type plasminogen activator; assay: Inhibition of human uPA for 15 mins using pyro-Glu-Gly-Arg-p-nitroanilide as substrate
Coagulation factor XI = Coagulation factor XI (Homo sapiens, UniProt P03951); assay: Inhibition of human coagulation factor 11a after 15 mins
Plasma kallikrein [11] = target: Plasma kallikrein (Homo sapiens, UniProt P03952); assay: Inhibition of human plasma kallikrein for 15 mins using H-D-Pro-Phe-Arg-p-nitroanilide as substrate; assay type: cell-free
Sequence of Plasma kallikrein (Homo sapiens, UniProt P03952) (P03952 20-390 limits assumed): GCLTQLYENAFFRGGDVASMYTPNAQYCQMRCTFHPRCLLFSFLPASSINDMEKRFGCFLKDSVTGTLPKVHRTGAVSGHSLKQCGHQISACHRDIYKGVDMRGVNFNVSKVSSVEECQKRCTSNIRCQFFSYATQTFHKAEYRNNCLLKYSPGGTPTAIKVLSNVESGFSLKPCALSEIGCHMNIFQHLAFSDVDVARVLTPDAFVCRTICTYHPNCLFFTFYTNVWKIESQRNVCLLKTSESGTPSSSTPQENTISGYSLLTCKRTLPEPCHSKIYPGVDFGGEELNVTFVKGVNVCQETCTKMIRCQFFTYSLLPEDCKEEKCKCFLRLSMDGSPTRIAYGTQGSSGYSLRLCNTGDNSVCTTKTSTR
Sequence of Plasma kallikrein (Homo sapiens, UniProt P03952) (P03952 391-638 limits assumed): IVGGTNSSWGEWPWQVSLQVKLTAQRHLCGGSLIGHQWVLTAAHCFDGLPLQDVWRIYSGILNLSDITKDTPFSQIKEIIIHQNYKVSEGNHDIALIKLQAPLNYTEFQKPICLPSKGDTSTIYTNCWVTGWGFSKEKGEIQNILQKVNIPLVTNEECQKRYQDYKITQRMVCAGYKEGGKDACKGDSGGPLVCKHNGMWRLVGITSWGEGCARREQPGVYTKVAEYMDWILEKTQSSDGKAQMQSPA

Plasminogen [12] = target: Plasminogen (Mus musculus, UniProt P20918); assay: Inhibition of mouse plasmin after 15 mins using H-D-Ile-Pro-Arg-p-nitroanilide as substrate; how it was run: as §1
Sequence of Plasminogen (Mus musculus, UniProt P20918) (P20918 98-581 limits assumed): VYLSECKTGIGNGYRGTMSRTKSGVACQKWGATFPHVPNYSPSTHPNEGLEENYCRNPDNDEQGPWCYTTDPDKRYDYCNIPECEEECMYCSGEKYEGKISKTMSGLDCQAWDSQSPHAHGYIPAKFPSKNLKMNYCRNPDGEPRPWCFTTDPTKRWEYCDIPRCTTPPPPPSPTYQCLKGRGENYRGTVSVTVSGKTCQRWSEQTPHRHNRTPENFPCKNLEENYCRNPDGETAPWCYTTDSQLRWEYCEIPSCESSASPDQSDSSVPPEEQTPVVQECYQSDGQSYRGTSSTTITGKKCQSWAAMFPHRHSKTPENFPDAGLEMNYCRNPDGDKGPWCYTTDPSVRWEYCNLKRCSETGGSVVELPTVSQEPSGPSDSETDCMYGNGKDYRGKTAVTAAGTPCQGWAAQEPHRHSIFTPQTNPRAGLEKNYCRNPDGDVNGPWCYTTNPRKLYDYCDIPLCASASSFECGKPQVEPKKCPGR
Sequence of Plasminogen (Mus musculus, UniProt P20918) (P20918 582-812 limits assumed): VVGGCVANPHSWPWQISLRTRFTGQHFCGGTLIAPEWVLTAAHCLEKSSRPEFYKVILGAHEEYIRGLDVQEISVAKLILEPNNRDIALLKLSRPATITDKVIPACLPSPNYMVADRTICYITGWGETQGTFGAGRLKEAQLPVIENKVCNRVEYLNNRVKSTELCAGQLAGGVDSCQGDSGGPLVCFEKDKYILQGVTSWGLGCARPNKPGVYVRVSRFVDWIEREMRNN

Plasminogen [13] = target: Plasminogen (Homo sapiens, UniProt P00747); assay: Inhibition of human plasmin after 15 mins using H-D-Ile-Pro-Arg-p-nitroanilide as substrate; how it was run: as §1
Sequence of Plasminogen (Homo sapiens, UniProt P00747) (P00747 97-580 limits assumed): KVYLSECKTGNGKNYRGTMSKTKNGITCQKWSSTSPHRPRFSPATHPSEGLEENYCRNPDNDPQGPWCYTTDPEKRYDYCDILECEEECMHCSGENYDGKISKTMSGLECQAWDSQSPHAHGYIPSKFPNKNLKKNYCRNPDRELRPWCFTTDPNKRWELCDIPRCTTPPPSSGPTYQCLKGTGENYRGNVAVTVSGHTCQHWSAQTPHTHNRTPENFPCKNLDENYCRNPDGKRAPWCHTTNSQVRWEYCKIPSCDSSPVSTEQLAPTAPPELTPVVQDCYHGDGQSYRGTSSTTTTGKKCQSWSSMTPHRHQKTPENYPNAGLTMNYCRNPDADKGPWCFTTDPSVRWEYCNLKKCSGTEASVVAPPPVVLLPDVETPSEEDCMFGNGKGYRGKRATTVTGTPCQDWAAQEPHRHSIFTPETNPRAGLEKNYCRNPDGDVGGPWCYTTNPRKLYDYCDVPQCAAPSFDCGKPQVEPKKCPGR
Sequence of Plasminogen (Homo sapiens, UniProt P00747) (P00747 581-810 limits assumed): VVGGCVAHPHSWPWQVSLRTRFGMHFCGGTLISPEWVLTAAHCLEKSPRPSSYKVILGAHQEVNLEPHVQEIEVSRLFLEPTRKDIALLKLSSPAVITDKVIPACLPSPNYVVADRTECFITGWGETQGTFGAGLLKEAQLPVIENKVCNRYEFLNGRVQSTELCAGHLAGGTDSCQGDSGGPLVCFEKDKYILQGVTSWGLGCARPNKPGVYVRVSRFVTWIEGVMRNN

Kallikrein-1 = Kallikrein-1 (Homo sapiens, UniProt P06870); assay: Inhibition of human KLK1 after 15 mins using Val-Leu-Lys-p-nitroanilide as substrate; how it was run: as §1
Sequence of Kallikrein-1 (P06870 whole entry): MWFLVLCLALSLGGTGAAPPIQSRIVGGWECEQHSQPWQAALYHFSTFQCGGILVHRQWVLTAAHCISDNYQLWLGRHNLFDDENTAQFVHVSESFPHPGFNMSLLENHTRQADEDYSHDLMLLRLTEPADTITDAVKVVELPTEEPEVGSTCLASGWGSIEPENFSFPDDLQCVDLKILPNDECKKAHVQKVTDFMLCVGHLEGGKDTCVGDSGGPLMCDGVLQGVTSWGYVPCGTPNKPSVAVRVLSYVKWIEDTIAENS

[14] = target: Urokinase-type plasminogen activator (Mus musculus, UniProt P06869); assay: Inhibition of mouse uPA for 15 mins using pyro-Glu-Gly-Arg-p-nitroanilide as substrate
Sequence of Urokinase-type plasminogen activator (Mus musculus, UniProt P06869) (P06869 21-178 limits assumed): as the sequence (P06869 21-178 limits assumed) above
Sequence of Urokinase-type plasminogen activator (Mus musculus, UniProt P06869) (P06869 180-433 limits assumed): as the sequence (P06869 180-433 limits assumed) above

Serine protease 1 = target: T3, Serine protease 1 (Bos taurus, UniProt P00760); assay: Inhibition of bovine beta-trypsin after 15 mins using Bz-Ile-Glu(g-OR)-Gly-Arg-p-nitroanilide as substrate; how it was run: as §1
T3 sequence (P00760 whole entry): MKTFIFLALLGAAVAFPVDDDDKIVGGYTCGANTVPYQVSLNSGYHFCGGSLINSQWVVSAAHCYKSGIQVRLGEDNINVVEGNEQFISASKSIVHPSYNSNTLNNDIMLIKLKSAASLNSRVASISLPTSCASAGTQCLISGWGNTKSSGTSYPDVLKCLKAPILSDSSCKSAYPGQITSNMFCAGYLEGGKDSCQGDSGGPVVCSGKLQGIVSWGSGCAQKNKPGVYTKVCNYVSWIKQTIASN

Row | SMILES | Ki (Prothrombin [1]) [mM] | Ki [2] [mM] | Ki (Prothrombin [3]) [mM] | Ki [4] [mM] | Ki [5] [mM] | Ki [6] [mM] | Activity [7] [nM] | Activity [8] [nM] | Ki (Plasma kallikrein [9]) [nM] | Ki [10] [mM] | Ki (Coagulation factor XI) [mM] | Ki (Plasma kallikrein [11]) [nM] | Ki (Plasminogen [12]) [mM] | Ki (Plasminogen [13]) [mM] | Ki (Kallikrein-1) [mM] | Ki [14] [mM] | Ki (Serine protease 1) [mM]
1 | CC(C)C[C@@H]1NC(=O)[C@H](Cc2ccc(O)cc2)NC(=O)[C@H](CCCNC(=N)N)NC(=O)[C@H](CO)NC(=O)[C@H](Cc2ccc(O)cc2)NC(=O)[C@H](C)NC(=O)[C@@H]2CCCN2C(=O)[C@@H](N)CSSC[C@@H](C(=O)O)NC(=O)[C@H](CC(=O)O)NC1=O (H-CPAYSRYLDC-OH; disulfide 1-10) | > 1 | > 1 | > 1 | > 1 | > 1 | > 1 | 2 | 530 |  |  |  |  |  |  |  |  | 
2 | CC(C)C[C@@H]1NC(=O)[C@H](Cc2ccc(O)cc2)NC(=O)[C@H](CC2CCN(C(=N)N)CC2)NC(=O)[C@H](CO)NC(=O)[C@H](Cc2ccc(O)cc2)NC(=O)[C@H](C)NC(=O)[C@@H]2CCCN2C(=O)[C@@H](N)CSSC[C@@H](C(=O)O)NC(=O)[C@H](CC(=O)O)NC1=O (H-CPAYS[Ala(1-amidino-4-piperidyl)]YLDC-OH; disulfide 1-10) | > 1 | > 1 | > 1 | > 1 | > 1 | > 1 |  |  |  |  |  |  |  |  |  |  | 
3 | CC(C)C[C@@H]1NC(=O)[C@H](C)NC(=O)[C@H](CC2CCN(C(=N)N)CC2)NC(=O)[C@H](Cc2ccccc2)NC(=O)[C@H](CCCNC(=N)N)NC(=O)[C@H](CCCCN)NC(=O)[C@@H]2CCCN2C(=O)[C@@H](N)CSSC[C@@H](C(=O)O)NC(=O)[C@H](Cc2ccccc2)NC1=O (H-CPKRF[Ala(1-amidino-4-piperidyl)]ALFC-OH; disulfide 1-10) | > 1 | > 1 | > 1 | > 1 | > 1 | > 1 |  |  | 43 | > 1 | 0.0121 | 22 | 0.00342 | 0.0125 | 0.000384 | > 1 | 0.0141

More lines, now with the values ahead:

Row | Ki (Prothrombin [1]) [mM] | Ki [2] [mM] | Ki (Prothrombin [3]) [mM] | Ki [4] [mM] | Ki [5] [mM] | Ki [6] [mM] | Activity [7] [nM] | Activity [8] [nM] | Ki (Plasma kallikrein [9]) [nM] | Ki [10] [mM] | Ki (Coagulation factor XI) [mM] | Ki (Plasma kallikrein [11]) [nM] | Ki (Plasminogen [12]) [mM] | Ki (Plasminogen [13]) [mM] | Ki (Kallikrein-1) [mM] | Ki [14] [mM] | Ki (Serine protease 1) [mM] | SMILES
4 | > 1 | > 1 | > 1 | > 1 | > 1 | > 1 |  |  |  |  |  |  |  |  |  |  |  | CC(C)C[C@@H]1NC(=O)[C@H](C)NC(=O)[C@H](CC2CCN(C(=N)N)CC2)NC(=O)[C@H](Cc2ccccc2)NC(=O)[C@H](CCCNC(=N)N)NC(=O)[C@H](C)NC(=O)[C@@H]2CCCN2C(=O)[C@@H](N)CSSC[C@@H](C(=O)O)NC(=O)[C@H](Cc2ccccc2)NC1=O (H-CPARF[Ala(1-amidino-4-piperidyl)]ALFC-OH; disulfide 1-10)
5 | > 1 | > 1 | > 1 | > 1 | > 1 | > 1 |  |  |  |  |  |  |  |  |  |  |  | CC(C)C[C@@H]1NC(=O)[C@H](C)NC(=O)[C@H](CC2CCN(C(=N)N)CC2)NC(=O)[C@H](Cc2ccccc2)NC(=O)[C@H](CCCNC(=N)N)NC(=O)[C@H](C)NC(=O)[C@@H]2CCCN2C(=O)[C@@H](N)CSSC[C@@H](C(=O)O)NC(=O)[C@H](Cc2c[nH]c3ccccc23)NC1=O (H-CPARF[Ala(1-amidino-4-piperidyl)]ALWC-OH; disulfide 1-10)
